Measurements reported in ChEMBL document CHEMBL1132280, “Discovery of potent and selective SH2 inhibitors of the tyrosine kinase ZAP-70” (J Med Chem, 1999).
Square brackets hold non-standard residues; d marks the D form. Peptide text beside a SMILES is read from it. pY = N[C@@H](Cc1ccc(OP(=O)(O)O)cc1)C(=O)O

What was measured:
Design in all cases: species or system Escherichia coli
[1] = biological target: Proto-oncogene tyrosine-protein kinase Src (Homo sapiens, UniProt P12931); experiment: Binding affinity against Src SH2 domain
[2] = biological target: Tyrosine-protein kinase SYK (Homo sapiens, UniProt P43405); experiment: Binding affinity against Syk protein tyrosine kinase SH2 domain
[3] = biological target: T1, Tyrosine-protein kinase ZAP-70 (Homo sapiens, UniProt P43403); experiment: Binding affinity against SH2 domain of Zeta-chain (TCR) associated protein kinase 70 kDa
T1 sequence (P43403 whole entry): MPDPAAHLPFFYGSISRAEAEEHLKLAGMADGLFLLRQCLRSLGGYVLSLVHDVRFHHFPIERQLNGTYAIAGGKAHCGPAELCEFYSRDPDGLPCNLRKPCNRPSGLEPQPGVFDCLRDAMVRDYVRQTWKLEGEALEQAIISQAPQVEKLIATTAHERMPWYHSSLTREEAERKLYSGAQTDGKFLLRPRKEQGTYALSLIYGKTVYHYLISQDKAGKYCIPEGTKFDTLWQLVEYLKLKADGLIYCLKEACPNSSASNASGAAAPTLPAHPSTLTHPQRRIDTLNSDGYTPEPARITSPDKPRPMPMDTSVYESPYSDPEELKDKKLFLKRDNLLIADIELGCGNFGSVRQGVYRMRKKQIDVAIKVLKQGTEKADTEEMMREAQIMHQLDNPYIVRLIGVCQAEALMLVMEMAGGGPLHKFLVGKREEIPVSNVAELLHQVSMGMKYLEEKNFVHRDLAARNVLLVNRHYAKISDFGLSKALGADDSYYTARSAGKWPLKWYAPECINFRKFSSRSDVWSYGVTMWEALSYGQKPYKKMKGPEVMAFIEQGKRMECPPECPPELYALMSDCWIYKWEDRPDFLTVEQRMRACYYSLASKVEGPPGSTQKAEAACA

[4] = biological target: Growth factor receptor-bound protein 2 (Homo sapiens, UniProt P62993); experiment: Binding affinity against Growth factor receptor bound protein 2
Outline: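 Fluorescence polarization competition assay using human Grb2 SH2 (residues 55–152), expressed in E. coli BL21(DE3) and purified on phosphotyrosine-agarose. Compounds were serially diluted 1:2 across 1000–0.04 μM in 20 mM phosphate pH 7.4 with 100 mM NaCl, 10 mM DTT, 4% DMSO, 1 mM EDTA and 0.1% bovine γ-globulin. They were added to 1.25 µM protein premixed with 20 nM fluorescein-labelled peptide (ex 485/em 530 nm). IC50 was taken from percent tracer bound relative to vehicle, as the mean of ≥3 experiments.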

Sequence of Proto-oncogene tyrosine-protein kinase Src (P12931 2-536 limits assumed): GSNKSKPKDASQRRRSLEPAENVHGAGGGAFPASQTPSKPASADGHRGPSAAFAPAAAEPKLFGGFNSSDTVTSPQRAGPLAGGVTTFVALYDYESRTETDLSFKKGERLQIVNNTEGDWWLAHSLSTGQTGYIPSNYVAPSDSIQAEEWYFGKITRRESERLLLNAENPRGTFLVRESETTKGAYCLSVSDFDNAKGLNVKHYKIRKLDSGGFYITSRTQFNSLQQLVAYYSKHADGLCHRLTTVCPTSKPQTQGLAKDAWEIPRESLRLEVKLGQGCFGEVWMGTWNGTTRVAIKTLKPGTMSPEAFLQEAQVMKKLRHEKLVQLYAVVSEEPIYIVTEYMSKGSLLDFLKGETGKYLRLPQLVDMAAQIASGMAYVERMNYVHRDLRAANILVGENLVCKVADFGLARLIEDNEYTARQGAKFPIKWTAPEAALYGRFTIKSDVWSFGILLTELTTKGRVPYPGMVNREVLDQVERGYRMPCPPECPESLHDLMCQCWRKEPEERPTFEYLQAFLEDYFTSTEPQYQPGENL
Sequence of Growth factor receptor-bound protein 2 (P62993 whole entry, the tested form may be a part): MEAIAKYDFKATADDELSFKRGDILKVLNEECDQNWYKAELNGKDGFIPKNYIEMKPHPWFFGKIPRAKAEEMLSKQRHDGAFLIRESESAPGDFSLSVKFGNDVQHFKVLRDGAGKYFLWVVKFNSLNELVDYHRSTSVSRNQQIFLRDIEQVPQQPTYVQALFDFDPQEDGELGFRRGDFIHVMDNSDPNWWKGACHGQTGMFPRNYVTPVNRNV

Row | SMILES | IC50 [1] | IC50 [2] | IC50 [3] | IC50 [4]
1 | CC(=O)N[C@@H](Cc1ccc(OP(=O)(O)O)cc1)C(=O)NCCc1nc(Cc2ccc(C(F)(F)F)cc2)no1 | > 500 µM | > 500 µM | > 500 µM | 
2 | CC(=O)N[C@@H](Cc1ccc(OP(=O)(O)O)cc1)C(=O)NC(C)(C)c1nc(Cc2ccc(C(F)(F)F)cc2)no1 | 489 µM | > 500 µM | 228 µM | 
3 | CC(=O)N[C@@H](Cc1ccc(OP(=O)(O)O)cc1)C(=O)NCc1nc(Cc2ccc(C(F)(F)F)cc2)no1 | > 500 µM | > 500 µM | 128 µM | 
4 | CC[C@H](C)[C@H](NC(=O)[C@H](CCC(=O)O)NC(=O)[C@H](CCC(=O)O)NC(=O)[C@H](Cc1ccc(OP(=O)(O)O)cc1)NC(C)=O)C(N)=O | 6 µM | 171 µM | 530 µM | 
5 | CC(=O)N[C@@H](Cc1ccc(OP(=O)(O)O)cc1)C(=O)N[C@@H](CCC(N)=O)c1nc(CCc2ccccc2)no1 | 156 µM | > 500 µM | > 500 µM | 
6 | CC(=O)N[C@@H](Cc1ccc(OP(=O)(O)O)cc1)C(=O)N[C@@H](CCC(N)=O)c1nc(Cc2ccccc2)no1 | 72 µM | > 500 µM | > 500 µM | 456 µM
7 | CC(=O)N[C@@H](Cc1ccc(OP(=O)(O)O)cc1)C(=O)N[C@@H](CC(=O)O)C(=O)N[C@H](C(=O)N[C@@H](CC(C)C)C(N)=O)C(C)C (Ac-[pY]DVL-NH2) | 261 µM | 389 µM | 328 µM | 
8 | CC(=O)N[C@@H](Cc1ccc(OP(=O)(O)O)cc1)C(=O)N[C@@H](CC(N)=O)C(=O)N[C@@H](CCC(=O)O)C(=O)N[C@@H](CC(C)C)C(N)=O (Ac-[pY]NEL-NH2) | 237 µM | 420 µM | 422 µM | 
